# Screens from PubChem.
# Only some compounds are listed: those with a hit (about 2.4% of all), similar ones and a draw of the others.
# DAGLB inhibitor: blocks human DAGLB lipase activity; Q8NCG7; HEK293T DAGLB membrane lysate, EnzChek fluorogenic substrate; inhibition, % at 5.17 µM; 0.059% of 340,000 active; AID 504411; in the data active = inhibition above about 34%;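 note: 0% = enzyme with vehicle and 100% = wells lacking enzyme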
# NRP1-CendR mod: alters CendR peptide binding to human NRP-1; O14786; FAM-RPARPAR peptide binding to NRP-1, fluorescence polarization; inhibition, % at 25 µM; 0.85% of 360,000 active;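 active = inhibition or corrected inhibition above about 18%, plus a signal ratio from 0.5 to 1.5, limit read from the data, passing the limit was not always enough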
# Target sequence (O14786 whole entry, looked up): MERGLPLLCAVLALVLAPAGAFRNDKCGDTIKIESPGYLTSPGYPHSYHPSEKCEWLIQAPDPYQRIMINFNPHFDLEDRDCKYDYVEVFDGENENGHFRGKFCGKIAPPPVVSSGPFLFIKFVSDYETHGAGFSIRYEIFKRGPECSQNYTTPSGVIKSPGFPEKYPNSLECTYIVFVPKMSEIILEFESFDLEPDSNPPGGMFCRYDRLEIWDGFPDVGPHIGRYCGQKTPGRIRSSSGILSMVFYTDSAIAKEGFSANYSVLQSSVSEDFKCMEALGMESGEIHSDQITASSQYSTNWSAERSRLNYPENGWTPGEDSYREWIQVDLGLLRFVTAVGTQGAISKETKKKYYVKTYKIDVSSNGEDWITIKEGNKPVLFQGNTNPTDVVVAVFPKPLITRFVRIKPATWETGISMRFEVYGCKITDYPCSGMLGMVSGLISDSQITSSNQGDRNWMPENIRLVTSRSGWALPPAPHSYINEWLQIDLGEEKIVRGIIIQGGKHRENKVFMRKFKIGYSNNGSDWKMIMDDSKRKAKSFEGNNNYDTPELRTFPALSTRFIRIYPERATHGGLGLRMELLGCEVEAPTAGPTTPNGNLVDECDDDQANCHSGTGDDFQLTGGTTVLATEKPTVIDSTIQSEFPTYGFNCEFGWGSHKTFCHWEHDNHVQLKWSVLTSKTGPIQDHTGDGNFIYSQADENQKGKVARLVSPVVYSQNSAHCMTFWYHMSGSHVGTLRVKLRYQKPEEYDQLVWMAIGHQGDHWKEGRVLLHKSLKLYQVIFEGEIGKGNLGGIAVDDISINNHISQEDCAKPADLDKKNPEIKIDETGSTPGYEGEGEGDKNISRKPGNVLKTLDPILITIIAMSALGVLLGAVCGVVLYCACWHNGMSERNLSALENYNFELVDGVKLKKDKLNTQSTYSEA
# SENP1 inh: inhibitors of human SENP1 SUMO protease catalytic domain. Q9P0U3. recombinant SENP1 catalytic domain, CyPet-SUMO1-YPet FRET cleavage. inhibition, % at 10 µM. 0.21% of 360,000 active;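 active = inhibition at least 30% at 10 µM, raw YFP signal under a set limit, fluorescence ratio 0.5 to 1.5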;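 note: 0% = enzyme with DMSO and 100% = no enzyme wells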
#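 Material: hSENP1 catalytic domain, recombinant; medium: Tris pH 8 with BME, BSA, NP40 and catalase; compound: single concentration of 10 µM compound, 0.5% DMSO final; technique: FRET read of cyan and yellow fluorescence; timing: 50 min enzyme reaction, room temperature, light-protected; reagent: SFCypet-SUMO1-SFYpet substrate at 25 nM; control set: no-enzyme low, enzyme-DMSO high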
# MT1-MMP act inh: inhibitors of human MT1-MMP activation | HT1080 RFP-PRO-GFP cells, GFP/RFP ratio fluorescence, overnight; percent of plate control window, DMSO zero | P50281 | 0.061% of 360,000 active | GFP/RFP ratio change, % at 20 µM;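 active = GFP/RFP ratio change of at least 30% with cell ATP level not reduced by more than half and red fluorescence within 50% of control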
#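 Material – HT1080 RFP-PRO-GFP cells · Control set – DMSO wells and RFP-L50D-GFP cells · Incubation – overnight cell settling, then overnight compound exposure, 37 °C, 5% CO2 · Compound dosing – single-point 20 µM compound, 1% DMSO · Read-out – GFP/RFP fluorescence ratio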
# Myeloid diff 2: compounds promoting myeloid differentiation | ER-HoxA9 myeloid progenitors, lysozyme-GFP differentiation, flow cytometry | calls only at 10 µM | 1% of 360,000 active | AID 624256;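 active = normalized GFP-positive differentiation at or above the plate's own cutoff, the solvent-only control mean plus 3 SD; inconclusive = no clear call, values can overlap the other calls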;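 note: cells exposed to compound for four days before flow analysis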
# beta cell repl: inducers of beta-cell replication in MIN6 cells. MIN6 cells proliferation, ATPlite luminescence, 48 h; cells starved in 0.2% serum; 100% = growth in 10% serum. proliferation, % at 10 µM. 0.29% of 330,000 active. AID 2380;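 active = compounds whose signal lies at least 3.5 SD above the mean of all wells on their plate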;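 note: 0% = DMSO-treated cells in low-serum medium and 100% = 10% serum control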
# Starred values were filed as active, the others as inactive; i = inactive; ? = inconclusive; nt = not tested or not shown; + = active, no number.
SMILES,DAGLB inhibitor,NRP1-CendR mod,SENP1 inh,MT1-MMP act inh,Myeloid diff 2,beta cell repl
CCc1ccc(NC(=O)N(CCCN2CCOCC2)C(C)c2cc3cccc(OC)c3o2)cc1 (stereo unspecified),-2.7,37.1*,1.7,2.8,i,-1.1
Cc1onc(-c2ccccc2)c1C(=O)Nc1c(C)n(C)n(-c2ccccc2)c1=O,0.1,38.2*,0.2,4.1,i,1.6
CCCCn1c(NS(=O)(=O)c2ccccc2)c(S(=O)(=O)c2ccc(C)cc2)c2nc3ccccc3nc21,-14.1,13.7,-24.9,-12.3,i,nt
CCC(C(=O)Nc1ccccc1OC)n1c(C(=O)OC)cc2ccsc21 (stereo unspecified),-11.0,7.5,0.9,-11.6,+,-2.6
Cn1nc(C(=O)NNC(=O)CCc2ccccc2Cl)c2ccccc2c1=O,1.0,3.6,1.7,8.4,+,0.5
O=c1c2ccccc2nc(COc2ccccc2)n1/N=C/c1cn[nH]c1-c1ccccc1,-2.7,2.5,0.2,1.3,+,3.0
Cc1ccc(C(=O)c2cc3c(cc2[N+](=O)[O-])OCCO3)cc1,-1.4,2.0,-0.8,1.7,i,1.3
CCN(CC)CCC(=O)Nc1cccc2c1C(=O)c1ccccc1C2=O,nt,98.1,61.8*,-7.3,?,-4.0
Cc1ccc(S(=O)(=O)N2CCC[C@H]2C(=O)NC2=NCCS2)cc1,0.2,24.4*,-0.3,3.6,i,nt
Cc1nnc2ccc(-c3ccc(NS(=O)(=O)c4ccccc4)cc3)nn12,1.7,-17.1,4.8,14.9,i,-3.0
COc1ccccc1CCN=C(N)NS(=O)(=O)c1cccs1,-1.4,0.7,1.9,-0.2,i,2.0
COc1ccccc1OCCCCN1CCN(C(c2ccccc2)c2ccccc2)CC1,-7.5,-11.4,-2.6,-8.2,i,-5.2
CC(C)CN(C(=O)CCC1CCCCC1)c1c(N)n(CC(C)C)c(=O)[nH]c1=O,-1.6,-5.4,-1.7,-2.7,i,-1.6
N=C1C=CC(=C(c2ccc(N)cc2)c2ccc(N)cc2)C=C1,21.3,-25.7,47.5,93.5,i,nt
Cc1ccccc1NC(=O)c1ccccc1NC(=O)c1cccs1,-5.3,2.3,0.9,-2.5,i,4.9
Cc1nc2ncnn2c(C)c1Cc1cccc(C(F)(F)F)c1,1.3,6.8,1.6,5.0,+,-0.2
C[C@@]12C(=O)N(CCc3c[nH]c4ccccc34)CC(=O)N1[C@H]1c3ccccc3OC[C@@H]1[C@@H]2c1ccccc1,-2.2,-4.2,-1.3,-2.1,i,-7.1
CCCC(CCC)C(=O)Nc1ccc2c(c1)N(C(=O)CCN1CCN(C)CC1)c1ccccc1CC2,0.4,1.0,-4.4,-1.8,i,-3.9
CCOC(=O)C1(Cc2cccc(F)c2)CCN(Cc2ccon2)CC1,nt,30.4*,-0.6,-0.6,i,-0.2
COc1ccc2c(C)c(C(=O)N3CCN(Cc4ccccc4)CC3)oc2c1,-8.5,3.5,0.4,-1.9,i,-1.1
O=C(Nc1ccc(N2CCN(C(=O)c3cccs3)CC2)cc1)c1ccccc1Cl,1.5,9.1,1.7,-3.7,i,-3.2
CC(C)(C)OC(=O)N1CCC(CNC(=O)Nc2ccccc2)CC1,-3.2,-1.3,4.4,5.8,i,-1.4
O=C(NCc1ccccc1Cl)C1CCCN(c2ncnc3c2nc2n3CCCCC2)C1 (stereo unspecified),-1.8,5.2,-0.4,-2.8,+,3.9
O=C(c1ccc([N+](=O)[O-])o1)N1CCN(c2nc3c(Cl)cccc3s2)CC1,-1.1,-4.3,1.1,1.9,i,-5.9
Cc1noc(/C=C/c2ccccn2)c1[N+](=O)[O-],0.3,-3.5,-1.1,1.1,+,-1.8
SMILES,DAGLB inhibitor,NRP1-CendR mod,SENP1 inh,MT1-MMP act inh,Myeloid diff 2,beta cell repl
O=C(Nc1cccc(C(F)(F)F)c1)C1Cc2c(-c3cccc(F)c3)ccnc2O1 (stereo unspecified),nt,29.9*,1.3,0.0,i,nt
CCOC(=O)CN1C(=O)N[C@@H](c2ccccc2)[C@H](C(C)=O)[C@H]1C,-0.1,24.7*,-0.7,0.7,i,0.5
O=c1[nH]c2ccccc2nc1/C=C/c1ccc(F)cc1,-1.3,-82.0,-24.6,-24.9,+,-3.1
CCOC(=O)/C=c1\s/c(=C\c2c(OC)ccc3ccccc23)c(=O)n1CC(=O)NCC1CCCO1 (stereo unspecified),-3.2,-29.6,-27.7,nt,+,-6.0
CN(NC(=O)Nc1ccc(Cl)cc1)c1c(Cl)c(Cl)nn1C,1.5,19.8*,0.5,0.5,i,-0.6
CC1=C(C(=O)OC(C)C)C(c2ccccc2)NC(=S)N1C (stereo unspecified),-1.0,9.5,0.3,0.3,i,4.7
Cc1cc2c(c(SCC(=O)NCCc3ccccc3)n1)C(=O)OC2,1.0,12.6,1.1,3.0,i,6.2
COc1cccc(C(NC(C)=O)c2nc(-c3ccc(C)c(C)c3)cs2)c1 (stereo unspecified),nt,34.4*,1.8,1.0,i,nt
O=C(/C=C/c1ccc(F)cc1)Nc1nc2ccccc2[nH]1,nt,nt,nt,nt,nt,1.3
CC1=CCC(C(=O)O)C(C(=O)Nc2nc3ccc(S(C)(=O)=O)cc3s2)C1 (stereo unspecified),1.2,9.7,2.6,-1.3,+,0.9
O=C(c1cccc(C(F)(F)F)c1)C1CCCN(C(=O)c2cc(C3CC3)[nH]n2)C1 (stereo unspecified),-2.4,12.9,0.8,3.4,+,-0.4
O=C(NCc1ccccc1C(F)(F)F)c1cccc2c1C(=O)c1ccc(N3CCC(N4CCCCC4)CC3)cc1S2(=O)=O,-7.0,-169.7,-28.0,-39.4,+,nt
Cc1cccc(C(=O)NC2CCN(CC(=O)N3CCOCC3)CC2)c1,0.3,-1.5,-4.9,1.3,i,-0.3
Cn1cccc1C1Nc2ccccc2NC2=C1C(=O)CC(C)(C)C2 (stereo unspecified),0.9,22.2*,-27.0,-34.9,i,-4.0
C[C@@]12CCC3[C@@](CCC4[C@@]3(C)CCC[C@@]4(C)C(=O)Nc3ccc(Cl)cc3)(CC1=O)C2 (stereo partly specified),-9.3,26.5*,1.6,-1.0,i,-5.7
CCC(=O)N1CCCc2cc(S(=O)(=O)CCC(=O)Nc3ccccc3C)ccc21,0.9,27.9*,2.0,-1.7,i,-2.1
COc1ccc2[nH]c(=O)c(CN(C)C(=O)c3ccncc3)cc2c1,1.2,-1.5,1.6,-6.1,i,0.1
CC1CC(=O)c2c(cc3c(-c4c(O)cc(O)c5c(O)c6c(cc45)OC(C)CC6=O)c(O)cc(O)c3c2O)O1 (stereo unspecified),26.4,-7.1,69.7*,-3.2,i,-5.9
CC(N)c1csc(NC(=O)c2cc(C(C)(C)C)nn2Cc2ccccc2)n1 (stereo unspecified),nt,-2.8,-14.1,-2.4,i,nt
O=C(Nc1cccc2ccccc12)c1ccco1,nt,17.5,-4.0,3.1,i,nt
